Measured values published in ChEMBL document CHEMBL3351949, “Substituted dithiazole piperazine benzamides as novel amyloid beta peptide reducing agents” (Bioorg Med Chem Lett, 2014).
Active and inactive are the calls of the source. No cut-off for these calls is given here.

Experiments:
[1] = biological target: Amyloid-beta precursor protein (Homo sapiens) (UniProt P05067); test: Reduction in wild type APP751 (unknown origin) expressed in CHO cells at 1 uM after 48 hrs by immunoblotting method; assay type: cell-based
Method in brief: (§1)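 CHO cells stably expressing APP751wt (7WD10) treated 48 h, duplicate wells, DMSO as control. Conditioned medium centrifuged and immunoprecipitated overnight with Ab9 (Aβ 1–16). Aβ detected by SDS-PAGE immunoblot with 6E10/82E1 and ECL, signals quantified by densitometry. Dose-response n=4; ANOVA with Dunnett's post-hoc test.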

N2a = test: Reduction in […] APP695 Sweden mutant (unknown origin) expressed in N2a cells by immunoblotting method; assay type: cell-based; conditions: Homo sapiens
Method in brief: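 Neuro-2a cells stably expressing APP695swe treated at 1.0 μM. Aβ immunoprecipitated from conditioned medium with Ab9 antibody (Aβ 1–16) and detected by immunoblot with 6E10/82E1 mixture.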

[2] = biological target: Amyloid-beta precursor protein (Homo sapiens) (UniProt P05067); test: Reduction in wild type APP751 (unknown origin) expressed in CHO cells at 500 nM after 48 hrs by immunoblotting method relative to untreated control; assay type: cell-based; method in brief: as §1
[3] = biological target: Amyloid-beta precursor protein (Homo sapiens) (UniProt P05067); test: Reduction in wild type APP751 (unknown origin) expressed in CHO cells at 1 uM after 48 hrs by immunoblotting method relative to untreated control; assay type: cell-based; method in brief: as §1
[4] = biological target: Amyloid-beta precursor protein (Homo sapiens) (UniProt P05067); test: Reduction in wild type APP751 (unknown origin) expressed in CHO cells at 10 uM after 48 hrs by immunoblotting method relative to untreated control; assay type: cell-based; method in brief: as §1
[5] = biological target: Amyloid-beta precursor protein (Homo sapiens) (UniProt P05067); test: Reduction in wild type APP751 (unknown origin) expressed in CHO cells at 50 nM after 48 hrs by immunoblotting method relative to untreated control; assay type: cell-based; method in brief: as §1
[6] = biological target: Amyloid-beta precursor protein (Homo sapiens) (UniProt P05067); test: Reduction in wild type APP751 (unknown origin) expressed in CHO cells at 100 nM after 48 hrs by immunoblotting method relative to untreated control; assay type: cell-based; method in brief: as §1
[7] = biological target: Amyloid-beta precursor protein (Homo sapiens) (UniProt P05067); test: Reduction in wild type APP751 (unknown origin) expressed in CHO cells assessed as increase in c-terminal fragments at 50 nM to 10 uM after 48 hrs by immunoblotting method relative to untreated control; assay type: cell-based
Method in brief: (§2)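 7WD10 CHO cells (APP751wt) treated 48 h versus DMSO controls. Cells lysed in buffer with protease inhibitors. Full-length APP and C-terminal fragments detected with CT15 antibody by SDS-PAGE immunoblot and ECL, quantified by densitometry. n=4; ANOVA with Dunnett's test.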

[8] = biological target: Amyloid-beta precursor protein (Homo sapiens) (UniProt P05067); test: Reduction in wild type APP751 (unknown origin) expressed in CHO cells assessed as increase in secreted APPalpha at 50 nM to 10 uM after 48 hrs by immunoblotting method relative to untreated control; assay type: cell-based
Method in brief: (§3)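 48 h treatment of APP751wt-expressing CHO (7WD10) cells, DMSO control. Conditioned medium immunoblotted for sAPPα (6E10), sAPPβ (anti-sAPPβ-wt rabbit IgG) and total sAPP (63G). Detection by ECL, densitometric quantification.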

[9] = biological target: Amyloid-beta precursor protein (Homo sapiens) (UniProt P05067); test: Reduction in wild type APP751 (unknown origin) expressed in CHO cells assessed as increase in secreted APPbeta at 50 nM to 10 uM after 48 hrs by immunoblotting method relative to untreated control; assay type: cell-based; method in brief: as §3
[10] = biological target: Amyloid-beta precursor protein (Homo sapiens) (UniProt P05067); test: Reduction in wild type APP751 (unknown origin) expressed in CHO cells assessed as increase in secreted APPalpha at 50 nM to 10 uM after 48 hrs by immunoblotting method; assay type: cell-based; design: scale not given: the % may be the effect or the level left; method in brief: as §3
[11] = biological target: Amyloid-beta precursor protein (Homo sapiens) (UniProt P05067); test: Reduction in wild type APP751 (unknown origin) expressed in CHO cells assessed as increase in full length APP level at 50 nM to 10 uM after 48 hrs by immunoblotting method; assay type: cell-based; method in brief: as §2
[12] = biological target: Amyloid-beta precursor protein (Homo sapiens) (UniProt P05067); test: Reduction in wild type APP751 (unknown origin) expressed in CHO cells assessed as increase in alpha c-terminal fragments at 50 nM to 10 uM after 48 hrs by immunoblotting method relative to untreated control; assay type: cell-based; method in brief: as §2
[13] = biological target: Amyloid-beta precursor protein (Homo sapiens) (UniProt P05067); test: Reduction in wild type APP751 (unknown origin) expressed in CHO cells assessed as increase in alpha c-terminal fragments at 50 nM to 10 uM after 48 hrs by immunoblotting method; assay type: cell-based; design: scale not given: the % may be the effect or the level left; method in brief: as §2
[14] = biological target: Amyloid-beta precursor protein (Homo sapiens) (UniProt P05067); test: Reduction in wild type APP751 (unknown origin) expressed in CHO cells assessed as increase in beta c-terminal fragments at 50 nM to 10 uM after 48 hrs by immunoblotting method; assay type: cell-based; method in brief: as §2
CHO [15] = test: Toxicity against CHO cells assessed as induction of cell death up to 1 uM by LDH release assay; assay type: cell-based, Cricetulus griseus; conditions: chinese hamster
Method in brief: (§4)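 Cytotoxicity in CHO cells measured by lactate dehydrogenase release and by MTT reduction. n=4 per group; ANOVA followed by Dunnett's post-hoc test.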

CHO [16] = test: Toxicity against CHO cells assessed as induction of cell death up to 1 uM by MTT assay; assay type: cell-based, Cricetulus griseus; conditions: chinese hamster; method in brief: as §4
CHO [17] = test: Toxicity against CHO cells assessed as induction of cell death at 10 uM by LDH release assay; assay type: cell-based, Cricetulus griseus; conditions: chinese hamster; method in brief: as §4
CHO [18] = test: Toxicity against CHO cells assessed as induction of cell death at 10 uM by MTT assay; assay type: cell-based, Cricetulus griseus; conditions: chinese hamster; method in brief: as §4
Mus musculus = test: Reduction in amyloid plaque numbers in APP/PS1 double transgenic APdeltaE9 mouse 0.5 mg/kg, ip dosed daily for 60 days starting from 4 to 6 months of age; assay type: functional; conditions: 1440 h, route intraperitoneal
Method in brief: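 APP/PS1 double transgenic (APΔE9) mice dosed i.p. daily, 0.5 mg/kg body wt., from 4- to 6-months of age for 60 days. Amyloid plaque numbers counted in brain sections (cortex and hippocampus) versus vehicle-treated mice.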

[19] = Drug level in brain of APP/PS1 double transgenic APdeltaE9 mouse 4 mg/kg, iv measured after 10 mins; assay type: ADME, organism-based; design: dose 4 mg/kg, route intravenous; conditions: read-out: Drug uptake
Method in brief: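 Mice given 4 mg/kg by intravenous injection; compound level measured in brain over time after dosing (about 10–20 min window).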

[20] = Half life in brain of APP/PS1 double transgenic APdeltaE9 mouse 4 mg/kg, iv; assay type: ADME, organism-based; design: dose 4 mg/kg, route intravenous

Sequence of Amyloid-beta precursor protein (Homo sapiens) (P05067 whole entry, the tested form may be a part): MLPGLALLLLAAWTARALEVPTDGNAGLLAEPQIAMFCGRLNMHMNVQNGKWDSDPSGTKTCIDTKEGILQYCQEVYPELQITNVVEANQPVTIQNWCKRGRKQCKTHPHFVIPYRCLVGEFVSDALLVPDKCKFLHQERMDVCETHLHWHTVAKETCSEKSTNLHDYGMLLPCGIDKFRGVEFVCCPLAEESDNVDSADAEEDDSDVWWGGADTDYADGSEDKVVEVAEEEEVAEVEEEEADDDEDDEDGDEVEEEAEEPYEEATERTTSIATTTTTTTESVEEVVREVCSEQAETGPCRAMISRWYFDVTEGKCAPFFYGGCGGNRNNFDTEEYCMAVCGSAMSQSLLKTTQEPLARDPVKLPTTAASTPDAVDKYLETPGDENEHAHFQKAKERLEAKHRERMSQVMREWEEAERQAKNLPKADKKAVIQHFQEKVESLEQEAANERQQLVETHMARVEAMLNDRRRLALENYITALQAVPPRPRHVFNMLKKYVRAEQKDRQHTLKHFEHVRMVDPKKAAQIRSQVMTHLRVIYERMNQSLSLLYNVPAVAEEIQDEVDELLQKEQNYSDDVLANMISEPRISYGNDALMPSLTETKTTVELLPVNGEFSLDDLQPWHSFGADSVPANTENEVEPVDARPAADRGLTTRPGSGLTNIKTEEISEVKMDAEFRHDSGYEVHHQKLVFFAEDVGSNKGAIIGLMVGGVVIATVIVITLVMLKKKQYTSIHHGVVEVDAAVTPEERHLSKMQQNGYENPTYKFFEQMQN

SMILES: NC(=O)c1ccc(N2CCN(c3nc(-c4cccc(O)c4)cs3)CC2)c(Nc2nc(-c3cccc(O)c3)cs2)c1
- inhibition [1]: Active
- inhibition (N2a): Active
- inhibition [2]: 31%
- inhibition [3]: 54%
- inhibition [4]: 63%
- inhibition [5]: 21%
- inhibition [6]: 20%
- inhibition [7]: Dose-dependent effect
- inhibition [8]: Dose-dependent effect
- inhibition [9]: inactive
- Activity [10]: 40%
- inhibition [11]: Dose-dependent effect
- inhibition [12]: Dose-dependent effect
- Activity [13]: 80%
- inhibition [14]: inactive
- Activity (CHO [15]): Non-toxic
- Activity (CHO [16]): Non-toxic
- Activity (CHO [17]): Toxic
- Activity (CHO [18]): Toxic
- inhibition in vivo at 0.5 mg/kg (Mus musculus): 39%
- concentration at 10 min [19]: 40 ng/mL
- half-life [20]: 6.7 min
